In brackets after ≈: the same amount, converted by molar mass.
Legend:
[1] = Toxicity in Sprague-Dawley rat administered orally once daily for 2 weeks; assay type: organism-based; details: in vivo, po
How it was run: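 Male Sprague Dawley rats, 6 weeks old (5 per group), were dosed orally once daily for 2 weeks at 100 or 1000 mg/kg as a suspension in 0.5% methylcellulose; controls received vehicle. Readouts: clinical observations, body weight, food consumption, ophthalmoscopy in week 2, and terminal necropsy, hematology, clinical chemistry, organ weights and histopathology. Plasma levels were measured 24 h post-dose on days 1, 5 and 10.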

[2] = Solubility of the compound in PBS at pH 7.2; assay type: physicochemical
Rattus norvegicus = assay: Anti-hepatic steatosis activity in high sucrose very low fat diet fed Sprague-Dawley rat assessed as reduction in triglyceride level in liver administered orally once daily for 8 days and measured on day 8 post last dose; assay type: functional, organism-based
How it was run: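 SD rats kept on a high sucrose very low fat diet, dosed orally at 1 or 10 mg/kg once daily for 8 days. On day 8, liver slices were homogenized in methanol and extracted with methanol/chloroform. The supernatant was dried under N2 and redissolved in 2-propanol. Triglyceride was read on an automatic analyzer and expressed as mg/g tissue.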

Mus musculus [3] = assay: Antiobesity activity in high fat diet fed C57BL/6J mouse assessed as reduction in diet-induced body weight gain administered orally as diet mixture for 43 days; assay type: functional, organism-based
How it was run: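 C57BL/6J mice, individually housed, fed HFD for one month, then given HFD admixed with drug (0.0040% for 3 mg/kg/day, 0.0133% for 10 mg/kg/day) for 43 days, from 10 to 16 weeks of age. Chow-fed normal group as control. Body weight measured every 3–4 days. Mean ± SD, n=5–8. Dunnett's test versus HFD control.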

[4] = Ratio of drug uptake in high sucrose diet Sprague-Dawley rat liver to eyelid at 10 mg/kg, po treated after 6 hrs; assay type: ADME, organism-based; details: in vivo
How it was run: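 Sprague-Dawley rats on a high sucrose diet, given a single oral 10 mg/kg dose. Plasma, liver and eyelid drug concentrations were measured 6 h later, n=3. Liver/eyelid ratio was taken from the tissue concentrations.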

[5] = Oral bioavailability in C57BL/6J mouse at 10 mg/kg; assay type: ADME, organism-based; details: in vivo
How it was run: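 Two male C57BL/6J mice per route, 10 mg/kg po and 1 mg/kg iv. Plasma concentration–time profiles gave Cmax, tmax, terminal half-life and AUC0-inf. Bioavailability was derived from the po and iv data.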

Mus musculus [6] = assay: Ex vivo inhibition of SCD1 in C57BL/6J mouse eyelid assessed as residual activity at 1 mg/kg, po treated for 6 hrs followed by incubation with [14C]stearoyl-CoA substrate for 30 mins by TLC assay relative to control; assay type: organism-based
How it was run: (§1)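 Male 6-week-old C57BL/6J mice dosed orally as a suspension in 0.5% methylcellulose. Liver or eyelid was taken 6 or 24 h later and homogenized in 100 mM Tris-HCl pH 7.4 with 0.25 M sucrose. S9 was obtained at 10,000 × g, 4 °C. S9 was incubated with [14C]stearoyl-CoA, NADH, MgCl2 and cytochrome b5 at room temperature, 10 min for liver and 30 min for eyelid. Lipids were saponified and run on AgNO3 TLC to quantify stearate and oleate. Result is % of vehicle control.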

[7] = Metabolic stability in mouse liver S9 fraction after 1 hr; assay type: ADME, subcellular; details: read-out: Stability
Mus musculus [8] = assay: Ex vivo inhibition of SCD1 in C57BL/6J mouse eyelid assessed as residual activity at 100 mg/kg, po treated for 24 hrs followed by incubation with [14C]stearoyl-CoA substrate for 30 mins by TLC assay relative to control; assay type: organism-based; how it was run: as §1
hERG (KCNH2) = hERG (KCNH2) (Homo sapiens, UniProt Q12809); assay: Inhibition of human ERG at 10 uM relative to control
Cytochrome P450 2D6 = Cytochrome P450 2D6 (Homo sapiens, UniProt P10635); assay: Inhibition of CYP2D6 (unknown origin); assay type: ADME
[9] = Total clearance in Sprague-Dawley rat at 1 mg/kg, iv; assay type: ADME, organism-based; details: in vivo
How it was run: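 Single intravenous dose of 1 mg/kg, with a parallel oral arm at 10 mg/kg, given to two male animals per species: C57BL/6J mice and Sprague Dawley rats. Total body clearance was derived from the plasma concentration–time profile of the compound.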

[10] = Tmax in Sprague-Dawley rat at 10 mg/kg, po; assay type: ADME, organism-based; details: in vivo
How it was run: (§2)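 Two male Sprague-Dawley rats per route, 10 mg/kg po and 1 mg/kg iv. Cmax, tmax, terminal-phase half-life and AUC0-inf were taken from plasma concentration–time curves. Bioavailability was derived from the po and iv data.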

Cytochrome P450 2A6 = molecular target: T1, Cytochrome P450 2A6 (Homo sapiens, UniProt P11509); assay: Inhibition of CYP2A6 (unknown origin); assay type: ADME
T1 sequence (P11509 whole entry): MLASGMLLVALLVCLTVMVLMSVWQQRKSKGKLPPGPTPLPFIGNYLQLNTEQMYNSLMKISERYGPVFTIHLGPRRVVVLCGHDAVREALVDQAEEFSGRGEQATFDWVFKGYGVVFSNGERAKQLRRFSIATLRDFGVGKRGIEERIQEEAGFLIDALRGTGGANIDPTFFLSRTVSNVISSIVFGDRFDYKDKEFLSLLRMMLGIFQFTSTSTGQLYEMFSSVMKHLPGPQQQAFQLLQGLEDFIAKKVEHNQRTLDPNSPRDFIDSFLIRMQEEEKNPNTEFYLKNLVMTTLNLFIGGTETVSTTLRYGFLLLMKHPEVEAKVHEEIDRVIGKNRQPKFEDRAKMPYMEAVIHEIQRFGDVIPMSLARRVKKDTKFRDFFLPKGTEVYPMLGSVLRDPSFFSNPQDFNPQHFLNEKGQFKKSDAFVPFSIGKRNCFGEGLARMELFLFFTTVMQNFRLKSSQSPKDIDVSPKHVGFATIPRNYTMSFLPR

Mus musculus [11] = assay: Ex vivo inhibition of SCD1 in C57BL/6J mouse liver assessed as residual activity at 10 mg/kg, po treated for 24 hrs followed by incubation with [14C]stearoyl-CoA substrate for 10 mins by TLC assay relative to control; assay type: functional; how it was run: as §1
Acyl-CoA desaturase 1 = molecular target: T2, Acyl-CoA desaturase 1 (Mus musculus, UniProt P13516); assay: Inhibition of mouse liver microsome SCD assessed as reduction in [3H]H2O production using stearoyl [9,10-3H]CoA as substrate in presence of NADH incubated for 30 mins by scintillation counting method; assay type: microsomes
T2 sequence (P13516 whole entry): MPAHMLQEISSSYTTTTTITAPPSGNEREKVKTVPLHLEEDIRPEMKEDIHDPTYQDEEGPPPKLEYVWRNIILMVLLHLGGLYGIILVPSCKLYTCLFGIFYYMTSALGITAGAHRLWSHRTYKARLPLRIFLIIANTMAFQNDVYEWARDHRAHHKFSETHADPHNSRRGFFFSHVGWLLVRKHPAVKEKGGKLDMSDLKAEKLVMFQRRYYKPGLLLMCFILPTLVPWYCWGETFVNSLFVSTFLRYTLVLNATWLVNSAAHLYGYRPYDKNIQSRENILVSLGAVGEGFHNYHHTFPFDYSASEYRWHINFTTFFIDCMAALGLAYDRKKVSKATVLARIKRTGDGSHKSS
How it was run: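 Desaturation of [9,10-3H]stearoyl-CoA measured as released [3H]H2O. Water was separated from charcoal-adsorbed substrate by filtration and counted by scintillation. Remaining activity = (compound − background)/(control − background). DMSO wells served as control and pre-stopped wells as background. IC50 was interpolated from the two points bracketing 50%.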

[12] = Oral bioavailability in Sprague-Dawley rat at 10 mg/kg; assay type: ADME, organism-based; details: in vivo; how it was run: as §2

Sequence of hERG (KCNH2) (Q12809 whole entry): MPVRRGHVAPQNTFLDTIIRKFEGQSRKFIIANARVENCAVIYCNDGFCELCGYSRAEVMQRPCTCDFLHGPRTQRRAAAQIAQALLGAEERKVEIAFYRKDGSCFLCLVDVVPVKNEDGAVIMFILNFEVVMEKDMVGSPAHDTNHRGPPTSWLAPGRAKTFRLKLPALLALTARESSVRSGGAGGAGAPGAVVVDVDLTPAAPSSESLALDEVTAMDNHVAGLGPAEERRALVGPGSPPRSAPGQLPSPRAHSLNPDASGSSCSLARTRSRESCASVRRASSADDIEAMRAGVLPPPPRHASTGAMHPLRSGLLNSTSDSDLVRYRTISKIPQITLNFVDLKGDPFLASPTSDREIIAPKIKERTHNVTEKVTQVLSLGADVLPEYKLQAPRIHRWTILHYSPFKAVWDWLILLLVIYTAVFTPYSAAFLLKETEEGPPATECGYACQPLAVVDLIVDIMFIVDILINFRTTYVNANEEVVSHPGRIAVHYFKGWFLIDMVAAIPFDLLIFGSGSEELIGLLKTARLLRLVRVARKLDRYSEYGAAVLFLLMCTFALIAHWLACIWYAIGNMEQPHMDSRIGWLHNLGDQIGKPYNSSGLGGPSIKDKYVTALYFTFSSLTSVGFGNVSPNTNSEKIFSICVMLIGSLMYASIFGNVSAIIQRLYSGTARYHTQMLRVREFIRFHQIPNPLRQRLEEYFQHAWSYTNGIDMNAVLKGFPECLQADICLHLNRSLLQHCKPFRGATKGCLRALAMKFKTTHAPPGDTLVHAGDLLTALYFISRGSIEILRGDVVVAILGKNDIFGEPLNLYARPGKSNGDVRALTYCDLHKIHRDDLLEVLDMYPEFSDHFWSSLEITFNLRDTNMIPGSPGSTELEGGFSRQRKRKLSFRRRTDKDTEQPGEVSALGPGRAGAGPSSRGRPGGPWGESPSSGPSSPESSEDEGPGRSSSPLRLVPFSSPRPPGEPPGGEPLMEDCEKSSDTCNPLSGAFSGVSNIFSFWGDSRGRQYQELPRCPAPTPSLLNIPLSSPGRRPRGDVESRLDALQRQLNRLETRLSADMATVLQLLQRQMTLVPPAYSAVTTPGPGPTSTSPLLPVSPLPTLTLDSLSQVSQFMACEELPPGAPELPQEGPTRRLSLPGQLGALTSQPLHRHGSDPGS
Sequence of Cytochrome P450 2D6 (P10635 whole entry): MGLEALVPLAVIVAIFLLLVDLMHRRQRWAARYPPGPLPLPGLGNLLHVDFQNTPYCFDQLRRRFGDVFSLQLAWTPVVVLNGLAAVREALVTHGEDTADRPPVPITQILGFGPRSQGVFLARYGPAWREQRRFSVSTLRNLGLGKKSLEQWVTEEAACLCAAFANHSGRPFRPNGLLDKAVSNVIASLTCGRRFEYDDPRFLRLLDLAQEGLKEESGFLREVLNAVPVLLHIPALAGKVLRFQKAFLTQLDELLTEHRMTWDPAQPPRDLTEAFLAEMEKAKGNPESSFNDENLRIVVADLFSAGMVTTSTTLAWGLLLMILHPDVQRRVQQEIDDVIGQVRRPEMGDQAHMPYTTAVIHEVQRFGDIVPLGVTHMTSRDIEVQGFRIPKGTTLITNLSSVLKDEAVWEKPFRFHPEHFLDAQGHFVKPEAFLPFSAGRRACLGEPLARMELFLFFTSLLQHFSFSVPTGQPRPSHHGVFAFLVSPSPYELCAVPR

For CCCCc1ccccc1NCc1ccc(C(=O)Nc2nc(CC(=O)O)cs2)s1, the NOAEL at 336 h [1] was 100 mg/kg, the solubility [2] was 82 µM (≈ 35.2 µg/mL) and the Activity (Rattus norvegicus) was “Dose-dependent effect”. The Activity (Mus musculus [3]) was “Dose-dependent effect”, the Ratio [4] was 6.3 and the bioavailability [5] was 28%. For the same compound, the Activity (Mus musculus [6]) was 97%, the remaining at 1 h [7] was 90% and the Activity (Mus musculus [8]) was 57%. For the same compound, the inhibition at 10 µM (hERG (KCNH2)) was 14.7%, the IC50 (Cytochrome P450 2D6) was > 50 µM and the clearance [9] was 3.5 mL/min/kg. For the same compound, the Tmax [10] was 30 min, the IC50 (Cytochrome P450 2A6) was > 50 µM and the Activity (Mus musculus [11]) was 11%. It also gave an IC50 (Acyl-CoA desaturase 1) of 0.0054 µM and a bioavailability [12] of 16%.

Source: ChEMBL document CHEMBL4265954, “Discovery of potent liver-selective stearoyl-CoA desaturase-1 (SCD1) inhibitors, thiazole-4-acetic acid derivatives, for the treatment of diabetes, hepatic steatosis, and obesity” (Eur J Med Chem, 2018)
